{"data": "Experimental data pooled from the literature", "technique": "competition with immobilised ligand", "RPS6KA3 N-terminal kinase domain": "Ribosomal protein S6 kinase alpha-3, N-terminal kinase domain (RPS6KA3, Homo sapiens, UniProt P51812)", "RPS6KA3 C-terminal kinase domain": "Ribosomal protein S6 kinase alpha-3, C-terminal kinase domain (RPS6KA3, Homo sapiens, UniProt P51812)", "note": "Protocols differ between the studies behind these lines."}
{"Structure (SMILES)": "COc1ncc2cc3ccccc3nc2c1C#N", "target": "RPS6KA3 N-terminal kinase domain", "read-out": "cell-free assay", "tested at": "5 µM", "remaining binding": "89%"}
{"Structure (SMILES)": "C[C@H](c1ccnc(Nc2nc3ccc(-c4cc(N(C)C)ncn4)cc3[nH]2)c1)N1CCN(C(=O)CC(F)(F)F)CC1", "target": "RPS6KA3 C-terminal kinase domain", "read-out": "cell-free assay", "tested at": "0.1 µM", "remaining binding": "100%"}
{"Structure (SMILES)": "C[C@H]1CCN(c2nccc(-c3cnn4ncccc34)n2)C1", "target": "RPS6KA3 N-terminal kinase domain", "read-out": "binding", "tested at": "1 µM", "remaining binding": "78%"}
{"Structure (SMILES)": "Cc1cnc(Nc2ccc(C(=O)N3CCC(N4CCCC4)CC3)cc2)nc1-c1cc2ccccc2s1", "target": "RPS6KA3 N-terminal kinase domain", "read-out": "binding", "tested at": "1 µM", "remaining binding": "22%"}
{"Structure (SMILES)": "O=C(Nc1ccc(Oc2ccc(F)cc2)cc1)N1CCc2ncccc2[C@H]1c1ccc(F)cc1", "target": "RPS6KA3 C-terminal kinase domain", "read-out": "cell-free assay", "tested at": "1 µM", "remaining binding": "97%"}
{"Structure (SMILES)": "CN(C)c1nccc(-c2cnn3ncccc23)n1", "target": "RPS6KA3 N-terminal kinase domain", "read-out": "binding", "tested at": "1 µM", "remaining binding": "82%"}
{"Structure (SMILES)": "C[C@@]1(Cc2ccc(C#N)cc2)C(=O)N(c2cc(Cl)cc(Cl)c2)c2ncc(C(=O)NC3(c4nc(C5CCC5)no4)CC3)n21", "target": "RPS6KA3 C-terminal kinase domain", "read-out": "cell-free assay", "tested at": "1 µM", "remaining binding": "100%"}
{"Structure (SMILES)": "O=C(Nc1c[nH]nc1C(=O)NC1CCNCC1)c1cc(F)cc(F)c1", "target": "RPS6KA3 C-terminal kinase domain", "read-out": "binding", "tested at": "1 µM", "remaining binding": "100%"}
{"Structure (SMILES)": "O=C(c1ccc(Nc2ncc(Cl)c(-c3ccc(Cl)s3)n2)cc1)N1CCC(N2CCCC2)CC1", "target": "RPS6KA3 N-terminal kinase domain", "read-out": "binding", "tested at": "1 µM", "remaining binding": "30%"}
{"Structure (SMILES)": "O=S(=O)(NC1CCC(c2cc(F)ccc2F)(S(=O)(=O)c2ccc(Cl)cc2)CC1)C(F)(F)F (stereo not shown)", "target": "RPS6KA3 C-terminal kinase domain", "read-out": "cell-free assay", "tested at": "1 µM", "remaining binding": "83%"}
{"Structure (SMILES)": "FC(F)(F)Oc1cccc(-c2cnc3ccc(-c4ccncc4)nn23)c1", "target": "RPS6KA3 C-terminal kinase domain", "read-out": "binding", "tested at": "5 µM", "remaining binding": "69%"}
{"Structure (SMILES)": "c1cncc(-c2cccc(Nc3nccc(NC4CCCCC4)n3)c2)c1", "target": "RPS6KA3 N-terminal kinase domain", "read-out": "binding", "tested at": "10 µM", "remaining binding": "42%"}
{"Structure (SMILES)": "N[C@H]1CCN(c2nccc(-c3cnn4ncccc34)n2)C1", "target": "RPS6KA3 N-terminal kinase domain", "read-out": "binding", "tested at": "1 µM", "remaining binding": "89%"}
{"Structure (SMILES)": "O=C(c1ccc(Nc2nccc(-c3cc4ccccc4s3)n2)cc1)N1CCC(N2CCCC2)CC1", "target": "RPS6KA3 C-terminal kinase domain", "read-out": "binding", "tested at": "1 µM", "remaining binding": "66%"}
{"Structure (SMILES)": "C=CC(=O)N1CCC(C(=O)NCC(=O)N2CCN(c3nc(-c4cnc(N)nc4C(F)F)nc(N4CCOCC4)n3)CC2)CC1", "target": "RPS6KA3 N-terminal kinase domain", "read-out": "binding", "tested at": "1 µM", "remaining binding": "85%"}
{"Structure (SMILES)": "O=C(NCCCN1CCOCC1)c1ccc(Nc2nccc(-c3cc4ccccc4s3)n2)cc1", "target": "RPS6KA3 C-terminal kinase domain", "read-out": "binding", "tested at": "1 µM", "remaining binding": "73%"}
{"Structure (SMILES)": "COc1cnc(Nc2cccc(S(N)(=O)=O)c2)nc1N1CCN(c2ccccc2)CC1", "target": "RPS6KA3 N-terminal kinase domain", "read-out": "binding", "tested at": "1 µM", "remaining binding": "89%"}
{"Structure (SMILES)": "O=C(NCCCN1CCOCC1)c1ccc(Nc2ncc(Cl)c(-c3ccc(Cl)s3)n2)cc1", "target": "RPS6KA3 C-terminal kinase domain", "read-out": "binding", "tested at": "1 µM", "remaining binding": "100%"}
{"Structure (SMILES)": "C[C@@H](c1ccc(-n2cnc3c(N)ncnc32)cc1)N1CCc2nn(C)c(Cc3ccccc3)c2C1=O", "target": "RPS6KA3 C-terminal kinase domain", "read-out": "binding", "tested at": "0.1 µM", "remaining binding": "94%"}
{"Structure (SMILES)": "COc1cnc(Nc2cccc(S(N)(=O)=O)c2)nc1N1CCN(c2ccccc2)C(=O)C1", "target": "RPS6KA3 C-terminal kinase domain", "read-out": "binding", "tested at": "1 µM", "remaining binding": "97%"}
{"Structure (SMILES)": "F[C@@H]1CCN(c2nccc(-c3cnn4ncccc34)n2)C1", "target": "RPS6KA3 N-terminal kinase domain", "read-out": "binding", "tested at": "1 µM", "remaining binding": "100%"}
{"Structure (SMILES)": "CNC(=O)[C@@H]1CC[C@@H](n2c(-c3ccc4cnccc4c3)nc3ccc(C(=O)NCc4cccc(C(N)=O)c4)cc32)C1", "target": "RPS6KA3 C-terminal kinase domain", "read-out": "binding", "tested at": "1 µM", "remaining binding": "100%"}
{"Structure (SMILES)": "O=C(c1ccc(Nc2ncc(Cl)c(-c3cc4ccccc4s3)n2)cc1)N1CCC(N2CCCC2)CC1", "target": "RPS6KA3 C-terminal kinase domain", "read-out": "binding", "tested at": "1 µM", "remaining binding": "77%"}
{"Structure (SMILES)": "CC(C)(C)c1ccc(-c2nc(CBr)nn2-c2cccc(O)c2)cc1", "target": "RPS6KA3 N-terminal kinase domain", "read-out": "cell-free assay", "tested at": "10 µM", "remaining binding": "74%"}
{"Structure (SMILES)": "CCCOc1ccc([C@H]2[C@H](C(=O)O)[C@@H](c3ccc4c(c3)OCO4)CN2CC(=O)Nc2c(CC)cccc2CC)cc1", "target": "RPS6KA3 N-terminal kinase domain", "read-out": "cell-free assay", "tested at": "1 µM", "remaining binding": "72%"}
{"Structure (SMILES)": "O=C(NCC1CCOCC1)c1n[nH]cc1NC(=O)c1c(F)cccc1F", "target": "RPS6KA3 N-terminal kinase domain", "read-out": "binding", "tested at": "1 µM", "remaining binding": "78%"}
{"Structure (SMILES)": "Nc1ncc2c(n1)-c1c([nH]c3ccc(C#CC4CC4)cc13)CCCC2", "target": "RPS6KA3 N-terminal kinase domain", "read-out": "binding", "tested at": "1 µM", "remaining binding": "73%"}
{"Structure (SMILES)": "C[C@H](NC(=O)c1cnc2n1[C@](C)(Cc1ccc(C#N)cc1)C(=O)N2c1cc(Cl)c(F)c(Cl)c1)C(=O)NC1(c2ccccn2)CC1", "target": "RPS6KA3 N-terminal kinase domain", "read-out": "cell-free assay", "tested at": "1 µM", "remaining binding": "100%"}
{"Structure (SMILES)": "Cc1cnn2ncc(-c3ccnc(N(C)C)n3)c2c1", "target": "RPS6KA3 C-terminal kinase domain", "read-out": "binding", "tested at": "1 µM", "remaining binding": "100%"}
{"Structure (SMILES)": "Cc1c(NC(=O)c2cc(C(N)=O)nc3cc(F)ccc23)c(C(F)(F)F)nn1Cc1ccc(C(C)(C)C)cc1", "target": "RPS6KA3 C-terminal kinase domain", "read-out": "cell-free assay", "tested at": "1 µM", "remaining binding": "100%"}
{"Structure (SMILES)": "c1cnn2ncc(-c3ccnc(N4CCC45COC5)n3)c2c1", "target": "RPS6KA3 N-terminal kinase domain", "read-out": "binding", "tested at": "1 µM", "remaining binding": "61%"}
{"Structure (SMILES)": "CCN1CCN(Cc2ccc(C(=O)Nc3ccc(C)c(Oc4ccc5c(c4)CC(=O)N5)c3)cc2C(F)(F)F)CC1", "target": "RPS6KA3 C-terminal kinase domain", "read-out": "binding", "tested at": "1 µM", "remaining binding": "100%"}
{"Structure (SMILES)": "CN(CCCC(F)(F)F)c1nccc(-c2cnn3ncccc23)n1", "target": "RPS6KA3 C-terminal kinase domain", "read-out": "binding", "tested at": "1 µM", "remaining binding": "100%"}
{"Structure (SMILES)": "O=C1NC(c2ccccn2)Sc2ccccc21 (stereo not shown)", "target": "RPS6KA3 N-terminal kinase domain", "read-out": "cell-free assay", "tested at": "1 µM", "remaining binding": "72%"}
